Measurements as given in ChEMBL document CHEMBL4184143 (J Med Chem, 2017).

How the values were obtained:
[1] = biological target: T1, Bromodomain-containing protein 4 (Homo sapiens, UniProt O60885); test: Inhibition of FAM-labeled ZBA248 binding to recombinant human N-terminal His6-tagged BRD4 bromodomain 2 (333 to 460 residues) expressed in Rosetta2 DE3 cells after 30 mins by Flourescence polarization assay; assay type: biochemical
Mus musculus [2] = test: Toxicity in SCID mouse implanted with human MDA-MB-231 cells assessed as weight loss at 40 mg/kg, po qd measured 2 to 3 times weekly during treatment and weekly post dose; assay type: organism-based; conditions: in vivo
In short: (§1)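 At ~100 mm3, mice were randomized to treatment or vehicle control. Tumors were measured by electronic calipers. Animals were checked daily for signs of toxicity and weighed 2–3 times weekly on treatment, then at least weekly afterwards.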

[3] = AUC (0 to t) in Sprague-Dawley rat at 25 mg/kg, po by LC/MS method; assay type: ADME, organism-based; conditions: in vivo
In short: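 Sprague Dawley rats were dosed iv at 5 mg/kg or orally at 25 mg/kg, with compound dissolved in 20% (v/v) PCP/70% (v/v) PBS vehicle. Blood was drawn by catheter at 0, 5, 15, 30 min and 1, 2, 4, 6, 8, 24 h and spun to plasma, which was stored at −80 °C. Plasma drug was quantified by a validated LC–MS/MS method, and parameters were derived noncompartmentally.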

[4] = Half life in Sprague-Dawley rat at 5 mg/kg, iv by LC/MS method; assay type: ADME, organism-based; conditions: in vivo
[5] = Volume of distribution at steady state in Sprague-Dawley rat at 5 mg/kg, iv by LC/MS method; assay type: ADME, organism-based; conditions: in vivo, read-out: Vdss
Mus musculus [6] = test: Half life in SCID mouse at 5 mg/kg, iv by LC/MS method; assay type: ADME, organism-based; conditions: in vivo
[7] = AUC (0 to t) in SCID mouse at 5 mg/kg, iv by LC/MS method; assay type: ADME, organism-based; conditions: in vivo
In short: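 Mouse plasma samples were stored at −80 °C. Drug levels were quantified by a validated LC–MS/MS method, and pharmacokinetic parameters were calculated by noncompartmental analysis.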

[8] = Half life in human liver microsomes at 1 uM by LC/MS method; assay type: ADME, microsome
[9] = biological target: T2, Bromodomain-containing protein 3 (Homo sapiens, UniProt Q15059); test: Binding affinity to human partial length BRD3 bromodomain 1 (P24 to E144 residues) expressed in bacterial expression system by BROMOscan assay
T2 sequence (Q15059 whole entry, the tested form may be a part): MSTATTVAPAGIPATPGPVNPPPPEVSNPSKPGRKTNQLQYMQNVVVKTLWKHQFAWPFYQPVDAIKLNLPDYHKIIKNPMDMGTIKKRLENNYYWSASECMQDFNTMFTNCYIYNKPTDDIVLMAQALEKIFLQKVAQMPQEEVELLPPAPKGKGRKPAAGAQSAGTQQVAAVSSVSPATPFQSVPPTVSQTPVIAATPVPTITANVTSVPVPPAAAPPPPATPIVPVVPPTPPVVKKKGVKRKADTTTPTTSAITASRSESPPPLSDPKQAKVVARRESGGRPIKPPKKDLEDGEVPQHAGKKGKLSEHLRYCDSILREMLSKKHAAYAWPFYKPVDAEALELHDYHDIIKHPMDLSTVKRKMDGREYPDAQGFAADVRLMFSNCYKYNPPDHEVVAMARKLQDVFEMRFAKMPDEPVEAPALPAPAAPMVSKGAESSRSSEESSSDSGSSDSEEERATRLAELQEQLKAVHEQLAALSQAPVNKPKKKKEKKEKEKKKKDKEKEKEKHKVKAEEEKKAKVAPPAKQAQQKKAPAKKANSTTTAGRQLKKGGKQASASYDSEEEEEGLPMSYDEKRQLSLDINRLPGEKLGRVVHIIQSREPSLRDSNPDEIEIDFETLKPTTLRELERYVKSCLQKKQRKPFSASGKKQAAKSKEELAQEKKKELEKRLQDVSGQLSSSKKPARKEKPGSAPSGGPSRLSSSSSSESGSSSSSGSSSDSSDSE

[10] = biological target: T2, Bromodomain-containing protein 3; test: Binding affinity to human partial length BRD3 bromodomain 2 (G306 to P416 residues) expressed in bacterial expression system by BROMOscan assay
[11] = biological target: T1, Bromodomain-containing protein 4; test: Binding affinity to recombinant human BRD4 bromodomain 1 (44 to 168 residues) by BROMOscan assay
[12] = biological target: T1, Bromodomain-containing protein 4; test: Binding affinity to human partial length BRD4 bromodomain 1/2 long isoform (N44 to E460 residues) expressed in bacterial expression system by BROMOscan assay
[13] = biological target: T3, Bromodomain testis-specific protein (Homo sapiens, UniProt Q58F21); test: Binding affinity to human partial length BRDT bromodomain 2 isoform b (K250 to E382 residues) expressed in bacterial expression system by BROMOscan assay
[14] = biological target: T3, Bromodomain testis-specific protein; test: Binding affinity to human partial length BRDT bromodomain 1/2 isoform b (K250 to E382 residues) expressed in bacterial expression system by BROMOscan assay
[15] = biological target: Histone acetyltransferase p300 (Homo sapiens, UniProt Q09472); test: Binding affinity to human partial length EP300 (A1040 to G1161 residues) expressed in bacterial expression system by BROMOscan assay
[16] = biological target: ATPase family AAA domain-containing protein 2B (Homo sapiens, UniProt Q9ULI0); test: Binding affinity to human partial length ATAD2B (Q955 to R1082 residues) expressed in bacterial expression system by BROMOscan assay
[17] = biological target: Bromodomain adjacent to zinc finger domain protein 2B (Homo sapiens, UniProt Q9UIF8); test: Binding affinity to human partial length BAZ2B (S2054 to S2168 residues) expressed in bacterial expression system by BROMOscan assay
[18] = biological target: Bromodomain-containing protein 1 (Homo sapiens, UniProt O95696); test: Binding affinity to human partial length BRD1 (E556 to A688 residues) expressed in bacterial expression system by BROMOscan assay
[19] = biological target: Bromodomain-containing protein 7 (Homo sapiens, UniProt Q9NPI1); test: Binding affinity to human partial length BRD7 (L125 to R254 residues) expressed in […] expression system by BROMOscan assay
Chain of Bromodomain-containing protein 7 (Q9NPI1 whole entry, the tested form may be a part): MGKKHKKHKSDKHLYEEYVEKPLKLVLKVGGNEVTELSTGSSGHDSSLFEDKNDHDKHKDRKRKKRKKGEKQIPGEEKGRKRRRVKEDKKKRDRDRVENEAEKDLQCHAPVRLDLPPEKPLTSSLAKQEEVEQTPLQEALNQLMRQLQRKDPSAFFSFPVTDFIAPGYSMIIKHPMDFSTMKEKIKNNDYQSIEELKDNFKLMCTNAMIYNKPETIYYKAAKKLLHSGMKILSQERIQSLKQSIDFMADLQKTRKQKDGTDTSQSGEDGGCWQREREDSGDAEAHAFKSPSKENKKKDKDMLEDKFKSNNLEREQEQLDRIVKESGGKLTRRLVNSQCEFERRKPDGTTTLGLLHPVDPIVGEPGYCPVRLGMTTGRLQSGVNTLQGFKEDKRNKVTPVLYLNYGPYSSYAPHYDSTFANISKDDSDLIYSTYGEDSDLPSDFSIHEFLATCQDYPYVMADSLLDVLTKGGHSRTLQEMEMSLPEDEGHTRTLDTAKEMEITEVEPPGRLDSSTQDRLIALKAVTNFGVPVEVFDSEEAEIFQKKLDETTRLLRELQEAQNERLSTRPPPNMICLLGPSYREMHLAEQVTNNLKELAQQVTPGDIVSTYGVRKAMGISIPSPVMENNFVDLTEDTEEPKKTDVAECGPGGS

[20] = biological target: Bromodomain-containing protein 8 (Homo sapiens, UniProt Q9H0E9); test: Binding affinity to human partial length BRD8 bromodomain 2 (D1095 to F1235 residues) expressed in mammalian expression system by BROMOscan assay
Peregrin = Peregrin (Homo sapiens, UniProt P55201); test: Binding affinity to human partial length BRPF1 (E627 to G740 residues) expressed in bacterial expression system by BROMOscan assay
[21] = biological target: Bromodomain and PHD finger-containing protein 3 (Homo sapiens, UniProt Q9ULD4); test: Binding affinity to human partial length BRPF3 (E588 to G701 residues) expressed in bacterial expression system by BROMOscan assay
[22] = biological target: Histone acetyltransferase KAT2A (Homo sapiens, UniProt Q92830); test: Binding affinity to human partial length GCN5L2 (E726 to K837 residues) expressed in bacterial expression system by BROMOscan assay
Chain of Histone acetyltransferase KAT2A (Q92830 whole entry, the tested form may be a part): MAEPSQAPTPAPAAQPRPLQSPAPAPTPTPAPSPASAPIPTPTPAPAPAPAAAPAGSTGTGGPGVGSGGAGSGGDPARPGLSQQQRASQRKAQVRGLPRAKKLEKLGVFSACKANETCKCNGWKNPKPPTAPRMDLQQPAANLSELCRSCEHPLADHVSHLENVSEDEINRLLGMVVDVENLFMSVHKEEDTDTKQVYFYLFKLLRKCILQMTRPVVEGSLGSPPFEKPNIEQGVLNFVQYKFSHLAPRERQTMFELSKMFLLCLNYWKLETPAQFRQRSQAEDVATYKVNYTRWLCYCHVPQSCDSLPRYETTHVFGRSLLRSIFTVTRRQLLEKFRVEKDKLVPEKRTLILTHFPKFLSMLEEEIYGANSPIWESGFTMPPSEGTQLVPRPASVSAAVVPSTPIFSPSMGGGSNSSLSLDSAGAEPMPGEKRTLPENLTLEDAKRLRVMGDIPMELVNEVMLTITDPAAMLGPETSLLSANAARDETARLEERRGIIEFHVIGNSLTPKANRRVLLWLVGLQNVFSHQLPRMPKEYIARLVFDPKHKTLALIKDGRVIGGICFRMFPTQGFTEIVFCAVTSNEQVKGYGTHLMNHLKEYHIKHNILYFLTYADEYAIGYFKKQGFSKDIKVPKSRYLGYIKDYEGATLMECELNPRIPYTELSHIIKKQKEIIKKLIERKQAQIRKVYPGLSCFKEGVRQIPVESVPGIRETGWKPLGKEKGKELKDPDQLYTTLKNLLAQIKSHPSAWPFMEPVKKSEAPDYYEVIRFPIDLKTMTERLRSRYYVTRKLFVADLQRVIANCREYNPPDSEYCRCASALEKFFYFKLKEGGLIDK

[23] = biological target: Histone acetyltransferase KAT2B (Homo sapiens, UniProt Q92831); test: Binding affinity to human partial length PCAF (G715 to D831 residues) expressed in bacterial expression system by BROMOscan assay
Chain of Histone acetyltransferase KAT2B (Q92831 whole entry, the tested form may be a part): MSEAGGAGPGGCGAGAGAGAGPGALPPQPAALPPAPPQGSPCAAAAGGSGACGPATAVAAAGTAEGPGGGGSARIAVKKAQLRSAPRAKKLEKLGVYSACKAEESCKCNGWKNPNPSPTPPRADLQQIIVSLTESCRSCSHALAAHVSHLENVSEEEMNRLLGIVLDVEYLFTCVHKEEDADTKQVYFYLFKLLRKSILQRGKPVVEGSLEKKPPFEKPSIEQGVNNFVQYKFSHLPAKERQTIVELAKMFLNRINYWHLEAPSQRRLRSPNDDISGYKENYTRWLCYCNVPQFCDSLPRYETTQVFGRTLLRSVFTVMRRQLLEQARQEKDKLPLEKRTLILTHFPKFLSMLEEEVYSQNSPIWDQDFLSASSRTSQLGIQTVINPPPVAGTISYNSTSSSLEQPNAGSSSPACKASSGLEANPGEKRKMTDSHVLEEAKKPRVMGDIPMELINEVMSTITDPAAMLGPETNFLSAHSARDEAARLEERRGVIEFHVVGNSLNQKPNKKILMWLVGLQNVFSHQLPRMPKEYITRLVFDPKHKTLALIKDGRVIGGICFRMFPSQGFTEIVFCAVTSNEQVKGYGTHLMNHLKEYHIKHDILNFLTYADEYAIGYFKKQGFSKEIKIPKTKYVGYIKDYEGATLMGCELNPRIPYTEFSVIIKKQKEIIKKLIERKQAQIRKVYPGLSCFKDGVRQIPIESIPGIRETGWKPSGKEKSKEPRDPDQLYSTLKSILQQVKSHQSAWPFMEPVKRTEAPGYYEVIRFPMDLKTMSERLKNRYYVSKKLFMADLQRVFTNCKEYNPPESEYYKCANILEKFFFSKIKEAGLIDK

[24] = biological target: SWI/SNF-related matrix-associated actin-dependent regulator of chromatin subfamily A member 2 (Homo sapiens, UniProt P51531); test: Binding affinity to human partial length SMARCA2 (S1377 to Q1486 residues) expressed in bacterial expression system by BROMOscan assay
Chain of SWI/SNF-related matrix-associated actin-dependent regulator of chromatin subfamily A member 2 (P51531 whole entry, the tested form may be a part): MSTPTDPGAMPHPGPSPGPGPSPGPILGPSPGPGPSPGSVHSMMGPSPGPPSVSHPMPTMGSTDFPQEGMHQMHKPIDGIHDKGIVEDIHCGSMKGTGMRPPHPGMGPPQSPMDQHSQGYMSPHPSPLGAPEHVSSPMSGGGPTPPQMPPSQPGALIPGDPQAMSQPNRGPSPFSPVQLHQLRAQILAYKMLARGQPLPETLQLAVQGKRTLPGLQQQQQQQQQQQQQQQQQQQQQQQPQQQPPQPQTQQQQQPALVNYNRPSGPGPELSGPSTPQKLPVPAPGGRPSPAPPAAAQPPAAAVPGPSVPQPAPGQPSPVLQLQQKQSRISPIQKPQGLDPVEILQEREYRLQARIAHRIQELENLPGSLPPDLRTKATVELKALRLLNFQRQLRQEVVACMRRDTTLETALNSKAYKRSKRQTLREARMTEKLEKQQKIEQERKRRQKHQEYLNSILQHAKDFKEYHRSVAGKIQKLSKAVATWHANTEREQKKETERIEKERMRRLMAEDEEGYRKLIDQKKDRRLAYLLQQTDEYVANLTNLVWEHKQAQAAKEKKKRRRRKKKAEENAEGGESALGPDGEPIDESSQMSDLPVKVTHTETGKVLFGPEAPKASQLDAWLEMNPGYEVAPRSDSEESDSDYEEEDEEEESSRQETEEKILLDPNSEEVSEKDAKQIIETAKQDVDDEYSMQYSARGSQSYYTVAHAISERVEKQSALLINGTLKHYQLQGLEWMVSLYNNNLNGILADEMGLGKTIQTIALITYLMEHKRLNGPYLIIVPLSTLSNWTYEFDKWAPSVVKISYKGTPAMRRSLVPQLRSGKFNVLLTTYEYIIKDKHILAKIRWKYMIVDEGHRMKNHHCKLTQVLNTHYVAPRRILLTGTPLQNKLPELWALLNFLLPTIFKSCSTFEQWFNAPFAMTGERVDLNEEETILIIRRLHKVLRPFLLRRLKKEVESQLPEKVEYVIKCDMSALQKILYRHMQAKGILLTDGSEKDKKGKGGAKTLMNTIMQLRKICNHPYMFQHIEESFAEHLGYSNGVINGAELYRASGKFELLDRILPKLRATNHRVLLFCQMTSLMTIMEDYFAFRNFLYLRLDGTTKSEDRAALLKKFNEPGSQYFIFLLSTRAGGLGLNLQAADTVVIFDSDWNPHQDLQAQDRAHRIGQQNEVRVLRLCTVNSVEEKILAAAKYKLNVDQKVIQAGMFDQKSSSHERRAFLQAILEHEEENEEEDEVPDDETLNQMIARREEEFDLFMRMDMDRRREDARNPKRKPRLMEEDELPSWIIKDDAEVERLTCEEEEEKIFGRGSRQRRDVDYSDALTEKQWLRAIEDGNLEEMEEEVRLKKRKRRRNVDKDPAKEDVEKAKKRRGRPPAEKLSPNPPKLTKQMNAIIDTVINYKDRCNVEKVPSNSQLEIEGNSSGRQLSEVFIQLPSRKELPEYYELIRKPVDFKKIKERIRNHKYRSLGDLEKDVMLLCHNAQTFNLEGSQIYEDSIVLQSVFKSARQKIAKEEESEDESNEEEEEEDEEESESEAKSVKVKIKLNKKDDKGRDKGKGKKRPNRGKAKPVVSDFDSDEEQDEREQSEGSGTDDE

[25] = biological target: Transcription initiation factor TFIID subunit 1 (Homo sapiens, UniProt P21675); test: Binding affinity to human partial length TAF1 bromodomain 2 (D1521 to D1656 residues) expressed in bacterial expression system by BROMOscan assay
[26] = biological target: Transcription intermediary factor 1-alpha (Homo sapiens, UniProt O15164); test: Binding affinity to human partial length TRIM24 expressed in bacterial expression system by BROMOscan assay
SUM-159-PT = test: Cytotoxicity against human SUM159PT cells assessed as cell growth inhibition after 4 days by WST-8 assay; assay type: functional, cell-based; conditions: 96 h
In short: (§2)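 Breast cancer cells were seeded at 3,000 cells/well, treated with serially diluted compound in medium and cultured for 4 days. Growth was read by WST-8 (10% v/v final, 1–3 h) at 450 nm. Readings were normalized to DMSO-treated cells, and IC50 was obtained by nonlinear regression.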

HCC1937 = test: Cytotoxicity against human HCC1937 cells assessed as cell growth inhibition after 4 days by WST-8 assay; assay type: functional, cell-based; conditions: HCC1937, 96 h; in short: as §2
Mus musculus [27] = test: Toxicity in SCID mouse implanted with human MDA-MB-231 cells at 40 mg/kg, po qd measured 2 to 3 times weekly during treatment and weekly post dose; assay type: organism-based; conditions: in vivo; in short: as §1

For COc1cc2c(cc1-c1c(C)noc1C)[nH]c1nc(C)nc(-c3ccnc4ccccc34)c12, the IC50 [1] was 7.2 nM, the Ki [1] was 1.4 nM and the Activity (Mus musculus [2]) was “Non-Toxic”. For the same compound, the AUC(0-t) [3] was 29500 ng·h/mL, the half-life [4] was 2.4 h and the Vd [5] was 2 L/kg. It also gave a t1/2 (Mus musculus [6]) of 0.5 h, an AUC(0-t) [7] of 3690 ng·h/mL and a t1/2 [8] of over 1 h. For the same compound, the Kd [9] was 2 nM, the Kd [10] was 0.69 nM and the Kd [11] was 8.4 nM. It also gave a Kd [12] of 1.8 nM, a Kd [13] of 5.5 nM and a Kd [14] of 9.7 nM. It also gave a Kd [15] of 550 nM, a Kd [16] of over 4000 nM and a Kd [17] of over 4000 nM. For the same compound, the Kd [18] was over 4000 nM, the Kd [19] was over 4000 nM and the Kd [20] was over 4000 nM. For the same compound, the Kd (Peregrin) was over 4000 nM, the Kd [21] was over 4000 nM and the Kd [22] was over 4000 nM. For the same compound, the Kd [23] was over 4000 nM, the Kd [24] was over 4000 nM and the Kd [25] was over 4000 nM. The Kd [26] was over 4000 nM, the IC50 (SUM-159-PT) was over 2000 nM and the IC50 (HCC1937) was over 2000 nM. For the same compound, the Activity (Mus musculus [27]) was “Non-Toxic”.
